Experimental data of several laboratories.
Protocols differ between the studies behind these lines.
Target: Wee1-like protein kinase 2 (WEE2, Homo sapiens, UniProt P0C1S8)

Cc1cnn2ncc(-c3ccnc(N(C)C)n3)c2c1  remaining binding (binding; 1 µM): 100%
NS(=O)(=O)c1cc(NC(=O)Cc2ccccc2)ccc1Oc1cccc(Cl)c1  remaining binding (cell-free assay; competition with immobilised ligand; 1 µM): 78%
COc1ncc2cc3ccccc3nc2c1C#N  remaining binding (cell-free assay; competition with immobilised ligand; 5 µM): 100%
COc1ccnn2ncc(-c3ccnc(N(C)C)n3)c12  remaining binding (binding; 1 µM): 96%
CNC(=O)[C@@H]1CC[C@@H](n2c(-c3ccc4cnccc4c3)nc3ccc(C(=O)NCc4cccc(C(N)=O)c4)cc32)C1  remaining binding (binding; competition with immobilised ligand; 1 µM): 100%
O=C(NCC1CCOCC1)c1n[nH]cc1NC(=O)c1c(F)cccc1F  remaining binding (binding; competition with immobilised ligand; 1 µM): 100%
C[C@@H]1CCN(c2nccc(-c3cnn4ncccc34)n2)C1  remaining binding (binding; 1 µM): 87%
O=C1CCc2cc(Nc3cc(OC4CCOCC4)c([N+](=O)[O-])cc3Cl)ccc2N1  remaining binding (cell-free assay; competition with immobilised ligand; 1 µM): 96%
FC(F)(F)Oc1cccc(-c2cnc3ccc(-c4ccncc4)nn23)c1  remaining binding (binding; competition with immobilised ligand; 5 µM): 86%
COc1cnc(Nc2cccc(S(N)(=O)=O)c2)nc1N1CCN(c2ccccc2)C(=O)C1  remaining binding (binding; competition with immobilised ligand; 1 µM): 100%
N[C@@H]1CCN(c2nccc(-c3cnn4ncccc34)n2)C1  remaining binding (binding; 1 µM): 100%
O=C(c1ccc(Nc2ncc(Cl)c(-c3cc4ccccc4s3)n2)cc1)N1CCC(N2CCCC2)CC1  remaining binding (binding; competition with immobilised ligand; 1 µM): 27%
CN(C)c1ncc(F)c(-c2cnn3ncccc23)n1  remaining binding (binding; 1 µM): 98%
Cc1cc(-n2nc(Cc3cc(F)cc(C(F)(F)F)c3)nc2C)ccc1C(N)=O  remaining binding (cell-free assay; competition with immobilised ligand; 1 µM): 100%
O=C(NCCCN1CCOCC1)c1ccc(Nc2nccc(-c3cc4ccccc4s3)n2)cc1  remaining binding (binding; competition with immobilised ligand; 1 µM): 86%
O=C(Nc1cnc(Oc2ccc(F)cc2)nc1)N1CCc2ncccc2[C@@H]1c1ccc(F)cc1  remaining binding (cell-free assay; competition with immobilised ligand; 1 µM): 95%
O=C(c1ccc(Nc2ncc(Cl)c(-c3ccc(Cl)s3)n2)cc1)N1CCC(N2CCCC2)CC1  remaining binding (binding; competition with immobilised ligand; 1 µM): 8.4%
CCc1ccccc1C(=O)Nc1n[nH]c2c(C)c(F)c(C3C(C#N)=C(C)N(C)C(C)=C3C#N)cc12  remaining binding (cell-free assay; competition with immobilised ligand; 1 µM): 82%
CN(c1nccc(-c2cnn3ncccc23)n1)C1CC1  remaining binding (binding; 1 µM): 100%
CCCCN(CCCC)C(=O)CN1C[C@@H](c2cc(OC)c3c(c2)OCO3)[C@H](C(=O)O)[C@H]1CC(C)(C)CCC  remaining binding (cell-free assay; competition with immobilised ligand; 1 µM): 89.1%
C[C@@H](c1ccc(-n2cnc3c(N)ncnc32)cc1)N1CCc2nn(C)c(Cc3ccccc3)c2C1=O  remaining binding (binding; competition with immobilised ligand; 0.1 µM): 92%
